Measurements reported in ChEMBL document CHEMBL2424619, “Small-molecule ligands of methyl-lysine binding proteins: optimization of selectivity for L3MBTL3” (J Med Chem, 2013).

Tests used:
[1] = target: T1, Lethal(3)malignant brain tumor-like protein 3 (Homo sapiens, UniProt Q96JM7); test: Inhibition of L3MBTL3 (unknown origin) after 30 mins by AlphaScreen assay
T1 sequence (Q96JM7 whole entry): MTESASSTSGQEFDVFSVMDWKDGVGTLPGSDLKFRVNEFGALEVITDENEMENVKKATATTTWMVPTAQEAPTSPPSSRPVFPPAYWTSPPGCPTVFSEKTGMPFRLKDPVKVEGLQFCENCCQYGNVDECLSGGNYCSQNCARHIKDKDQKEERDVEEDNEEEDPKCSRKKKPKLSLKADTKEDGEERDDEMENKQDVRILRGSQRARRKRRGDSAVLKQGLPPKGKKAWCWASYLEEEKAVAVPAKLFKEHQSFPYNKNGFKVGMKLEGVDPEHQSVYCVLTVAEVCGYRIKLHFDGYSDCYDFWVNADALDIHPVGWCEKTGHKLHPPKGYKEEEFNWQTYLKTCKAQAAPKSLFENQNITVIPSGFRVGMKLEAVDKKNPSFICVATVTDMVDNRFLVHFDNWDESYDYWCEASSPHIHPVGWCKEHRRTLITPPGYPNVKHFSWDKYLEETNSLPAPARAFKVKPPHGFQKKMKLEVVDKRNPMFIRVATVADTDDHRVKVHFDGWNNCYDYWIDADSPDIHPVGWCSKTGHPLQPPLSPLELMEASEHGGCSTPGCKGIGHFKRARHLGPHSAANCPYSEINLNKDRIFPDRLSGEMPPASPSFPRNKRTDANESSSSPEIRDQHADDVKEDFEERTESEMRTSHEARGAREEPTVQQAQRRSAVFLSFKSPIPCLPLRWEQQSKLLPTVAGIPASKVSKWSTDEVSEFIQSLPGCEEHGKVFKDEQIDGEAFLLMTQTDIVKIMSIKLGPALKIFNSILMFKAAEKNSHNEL
How it was run: (§1)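 AlphaScreen competition with histone peptide. Compounds in 3-fold, 10-point dilutions, top 10 or 30 μM; buffer 20 mM Tris pH 8.0, 25 mM NaCl, 2 mM DTT, 0.05% Tween-20. Protein-peptide mix 30 min RT, then streptavidin donor plus nickel-chelate acceptor beads (GST acceptor beads for GST-tagged PHF23, JARID1A) 30 min RT dark. Protein-free His6-biotin peptide counterscreen.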

[2] = target: Lysine-specific demethylase 5A (Homo sapiens, UniProt P29375); test: Inhibition of JARID1A (unknown origin) after 30 mins by AlphaScreen assay
Chain of Lysine-specific demethylase 5A (P29375 whole entry): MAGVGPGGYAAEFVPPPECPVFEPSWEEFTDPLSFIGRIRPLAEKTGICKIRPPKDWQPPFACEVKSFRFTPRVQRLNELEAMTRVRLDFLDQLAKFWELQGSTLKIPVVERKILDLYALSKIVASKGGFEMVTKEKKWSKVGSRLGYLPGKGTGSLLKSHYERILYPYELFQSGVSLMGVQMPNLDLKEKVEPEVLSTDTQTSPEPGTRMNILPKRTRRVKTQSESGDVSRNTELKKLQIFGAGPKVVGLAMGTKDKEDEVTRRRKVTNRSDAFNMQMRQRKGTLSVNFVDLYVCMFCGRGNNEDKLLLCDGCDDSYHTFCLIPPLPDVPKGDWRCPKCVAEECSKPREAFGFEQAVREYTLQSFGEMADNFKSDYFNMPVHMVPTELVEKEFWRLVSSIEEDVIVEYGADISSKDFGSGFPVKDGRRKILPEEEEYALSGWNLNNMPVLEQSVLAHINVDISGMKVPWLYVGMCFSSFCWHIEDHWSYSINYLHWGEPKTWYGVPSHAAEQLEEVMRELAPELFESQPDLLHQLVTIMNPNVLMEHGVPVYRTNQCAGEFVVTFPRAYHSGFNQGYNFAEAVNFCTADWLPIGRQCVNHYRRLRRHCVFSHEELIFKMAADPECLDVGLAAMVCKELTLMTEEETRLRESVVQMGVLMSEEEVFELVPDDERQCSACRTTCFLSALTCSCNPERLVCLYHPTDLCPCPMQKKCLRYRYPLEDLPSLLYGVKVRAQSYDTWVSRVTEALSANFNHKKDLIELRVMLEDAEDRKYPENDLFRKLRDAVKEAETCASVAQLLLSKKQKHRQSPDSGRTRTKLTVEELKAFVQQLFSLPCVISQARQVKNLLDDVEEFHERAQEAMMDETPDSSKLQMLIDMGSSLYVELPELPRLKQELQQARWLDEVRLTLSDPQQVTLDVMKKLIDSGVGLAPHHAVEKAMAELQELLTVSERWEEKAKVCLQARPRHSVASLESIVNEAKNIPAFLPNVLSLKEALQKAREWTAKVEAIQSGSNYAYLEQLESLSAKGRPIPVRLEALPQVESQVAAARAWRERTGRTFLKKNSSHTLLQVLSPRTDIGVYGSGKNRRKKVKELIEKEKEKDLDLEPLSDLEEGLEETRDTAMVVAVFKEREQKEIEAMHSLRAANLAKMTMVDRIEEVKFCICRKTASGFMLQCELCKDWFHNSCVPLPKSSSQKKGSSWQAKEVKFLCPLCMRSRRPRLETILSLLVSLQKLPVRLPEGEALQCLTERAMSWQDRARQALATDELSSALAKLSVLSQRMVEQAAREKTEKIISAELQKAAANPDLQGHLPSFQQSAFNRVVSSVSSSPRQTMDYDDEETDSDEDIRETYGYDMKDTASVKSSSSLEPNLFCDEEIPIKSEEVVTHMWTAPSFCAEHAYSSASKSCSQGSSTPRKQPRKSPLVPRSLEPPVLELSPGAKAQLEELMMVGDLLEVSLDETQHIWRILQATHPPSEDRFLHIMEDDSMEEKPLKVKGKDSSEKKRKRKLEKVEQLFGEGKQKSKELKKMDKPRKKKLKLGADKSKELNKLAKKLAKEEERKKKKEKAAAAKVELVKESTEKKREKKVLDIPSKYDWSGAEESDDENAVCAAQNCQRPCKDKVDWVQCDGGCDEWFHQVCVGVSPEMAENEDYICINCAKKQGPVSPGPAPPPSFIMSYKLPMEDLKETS
How it was run: as §1, with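 “dark. […]” for “dark.”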

PHD finger protein 23 = PHD finger protein 23 (Homo sapiens, UniProt Q9BUL5); test: Inhibition of PHF23 (unknown origin) after 30 mins by AlphaScreen assay; how it was run: as §1
Chain of PHD finger protein 23 (Q9BUL5 whole entry, the tested form may be a part): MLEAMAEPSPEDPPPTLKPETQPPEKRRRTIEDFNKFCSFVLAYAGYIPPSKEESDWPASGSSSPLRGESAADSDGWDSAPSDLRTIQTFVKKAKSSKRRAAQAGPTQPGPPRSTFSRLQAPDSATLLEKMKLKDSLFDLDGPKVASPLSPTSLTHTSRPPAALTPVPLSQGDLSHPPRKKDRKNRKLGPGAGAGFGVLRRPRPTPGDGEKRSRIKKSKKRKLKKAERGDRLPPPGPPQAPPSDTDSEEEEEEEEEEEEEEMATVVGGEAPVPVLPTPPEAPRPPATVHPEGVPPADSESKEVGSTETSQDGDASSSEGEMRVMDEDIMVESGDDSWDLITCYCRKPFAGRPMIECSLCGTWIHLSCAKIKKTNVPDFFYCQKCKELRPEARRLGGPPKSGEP

[3] = target: T2, Scm-like with four MBT domains protein 1 (Homo sapiens, UniProt Q9UHJ3); test: Inhibition of SFMBT1 (unknown origin) after 30 mins by AlphaScreen assay
T2 sequence (Q9UHJ3 whole entry): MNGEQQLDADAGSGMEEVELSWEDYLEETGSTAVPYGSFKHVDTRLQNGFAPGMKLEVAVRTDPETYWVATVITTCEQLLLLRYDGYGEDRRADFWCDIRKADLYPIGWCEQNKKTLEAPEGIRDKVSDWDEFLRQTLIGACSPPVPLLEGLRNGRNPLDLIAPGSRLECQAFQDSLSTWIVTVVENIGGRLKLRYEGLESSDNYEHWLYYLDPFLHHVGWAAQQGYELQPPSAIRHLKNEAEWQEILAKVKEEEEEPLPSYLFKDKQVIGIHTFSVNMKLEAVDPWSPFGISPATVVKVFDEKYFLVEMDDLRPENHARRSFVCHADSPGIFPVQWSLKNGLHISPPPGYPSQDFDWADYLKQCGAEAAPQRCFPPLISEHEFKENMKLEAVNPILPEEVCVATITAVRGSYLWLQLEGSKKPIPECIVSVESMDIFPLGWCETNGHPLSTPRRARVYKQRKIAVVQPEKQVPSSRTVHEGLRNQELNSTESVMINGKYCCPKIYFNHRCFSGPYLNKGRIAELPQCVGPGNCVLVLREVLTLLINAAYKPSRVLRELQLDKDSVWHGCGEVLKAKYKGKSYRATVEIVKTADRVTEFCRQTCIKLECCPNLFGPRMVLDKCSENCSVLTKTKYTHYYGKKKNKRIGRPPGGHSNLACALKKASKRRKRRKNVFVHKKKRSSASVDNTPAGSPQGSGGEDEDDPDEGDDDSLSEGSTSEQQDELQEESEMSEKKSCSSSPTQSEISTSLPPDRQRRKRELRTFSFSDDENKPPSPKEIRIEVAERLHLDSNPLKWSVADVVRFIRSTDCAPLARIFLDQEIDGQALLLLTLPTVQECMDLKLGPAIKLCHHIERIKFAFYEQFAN
How it was run: as §1, with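 “dark. […]” for “dark.”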

[4] = target: T3, E3 ubiquitin-protein ligase UHRF1 (Homo sapiens, UniProt Q96T88); test: Inhibition of UHRF1 (unknown origin) after 30 mins by AlphaScreen assay
T3 sequence (Q96T88 whole entry): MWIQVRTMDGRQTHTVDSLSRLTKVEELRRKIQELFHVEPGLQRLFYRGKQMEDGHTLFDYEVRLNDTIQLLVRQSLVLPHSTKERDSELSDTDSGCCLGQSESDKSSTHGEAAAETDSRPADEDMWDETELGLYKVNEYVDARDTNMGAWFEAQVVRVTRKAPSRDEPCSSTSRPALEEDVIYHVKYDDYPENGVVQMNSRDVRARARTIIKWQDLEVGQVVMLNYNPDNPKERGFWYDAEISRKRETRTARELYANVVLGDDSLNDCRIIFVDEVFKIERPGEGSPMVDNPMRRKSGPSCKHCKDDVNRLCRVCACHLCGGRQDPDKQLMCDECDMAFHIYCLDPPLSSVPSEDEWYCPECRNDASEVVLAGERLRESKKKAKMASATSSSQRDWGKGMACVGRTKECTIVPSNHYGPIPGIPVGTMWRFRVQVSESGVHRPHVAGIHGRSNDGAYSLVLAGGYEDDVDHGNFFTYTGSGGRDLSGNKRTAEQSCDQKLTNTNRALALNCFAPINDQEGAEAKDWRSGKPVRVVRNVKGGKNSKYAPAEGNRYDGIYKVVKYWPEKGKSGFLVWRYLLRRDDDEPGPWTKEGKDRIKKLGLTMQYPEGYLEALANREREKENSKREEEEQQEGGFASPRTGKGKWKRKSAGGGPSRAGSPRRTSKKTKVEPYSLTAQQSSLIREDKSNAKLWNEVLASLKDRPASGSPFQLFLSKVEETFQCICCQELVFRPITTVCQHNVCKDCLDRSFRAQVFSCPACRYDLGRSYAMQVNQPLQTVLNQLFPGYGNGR
How it was run: as §1, with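 “dark. […]” for “dark.”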

TP53-binding protein 1 = TP53-binding protein 1 (Homo sapiens, UniProt Q12888); test: Inhibition of 53BP1 (unknown origin) after 30 mins by AlphaScreen assay
Chain of TP53-binding protein 1 (Q12888 whole entry): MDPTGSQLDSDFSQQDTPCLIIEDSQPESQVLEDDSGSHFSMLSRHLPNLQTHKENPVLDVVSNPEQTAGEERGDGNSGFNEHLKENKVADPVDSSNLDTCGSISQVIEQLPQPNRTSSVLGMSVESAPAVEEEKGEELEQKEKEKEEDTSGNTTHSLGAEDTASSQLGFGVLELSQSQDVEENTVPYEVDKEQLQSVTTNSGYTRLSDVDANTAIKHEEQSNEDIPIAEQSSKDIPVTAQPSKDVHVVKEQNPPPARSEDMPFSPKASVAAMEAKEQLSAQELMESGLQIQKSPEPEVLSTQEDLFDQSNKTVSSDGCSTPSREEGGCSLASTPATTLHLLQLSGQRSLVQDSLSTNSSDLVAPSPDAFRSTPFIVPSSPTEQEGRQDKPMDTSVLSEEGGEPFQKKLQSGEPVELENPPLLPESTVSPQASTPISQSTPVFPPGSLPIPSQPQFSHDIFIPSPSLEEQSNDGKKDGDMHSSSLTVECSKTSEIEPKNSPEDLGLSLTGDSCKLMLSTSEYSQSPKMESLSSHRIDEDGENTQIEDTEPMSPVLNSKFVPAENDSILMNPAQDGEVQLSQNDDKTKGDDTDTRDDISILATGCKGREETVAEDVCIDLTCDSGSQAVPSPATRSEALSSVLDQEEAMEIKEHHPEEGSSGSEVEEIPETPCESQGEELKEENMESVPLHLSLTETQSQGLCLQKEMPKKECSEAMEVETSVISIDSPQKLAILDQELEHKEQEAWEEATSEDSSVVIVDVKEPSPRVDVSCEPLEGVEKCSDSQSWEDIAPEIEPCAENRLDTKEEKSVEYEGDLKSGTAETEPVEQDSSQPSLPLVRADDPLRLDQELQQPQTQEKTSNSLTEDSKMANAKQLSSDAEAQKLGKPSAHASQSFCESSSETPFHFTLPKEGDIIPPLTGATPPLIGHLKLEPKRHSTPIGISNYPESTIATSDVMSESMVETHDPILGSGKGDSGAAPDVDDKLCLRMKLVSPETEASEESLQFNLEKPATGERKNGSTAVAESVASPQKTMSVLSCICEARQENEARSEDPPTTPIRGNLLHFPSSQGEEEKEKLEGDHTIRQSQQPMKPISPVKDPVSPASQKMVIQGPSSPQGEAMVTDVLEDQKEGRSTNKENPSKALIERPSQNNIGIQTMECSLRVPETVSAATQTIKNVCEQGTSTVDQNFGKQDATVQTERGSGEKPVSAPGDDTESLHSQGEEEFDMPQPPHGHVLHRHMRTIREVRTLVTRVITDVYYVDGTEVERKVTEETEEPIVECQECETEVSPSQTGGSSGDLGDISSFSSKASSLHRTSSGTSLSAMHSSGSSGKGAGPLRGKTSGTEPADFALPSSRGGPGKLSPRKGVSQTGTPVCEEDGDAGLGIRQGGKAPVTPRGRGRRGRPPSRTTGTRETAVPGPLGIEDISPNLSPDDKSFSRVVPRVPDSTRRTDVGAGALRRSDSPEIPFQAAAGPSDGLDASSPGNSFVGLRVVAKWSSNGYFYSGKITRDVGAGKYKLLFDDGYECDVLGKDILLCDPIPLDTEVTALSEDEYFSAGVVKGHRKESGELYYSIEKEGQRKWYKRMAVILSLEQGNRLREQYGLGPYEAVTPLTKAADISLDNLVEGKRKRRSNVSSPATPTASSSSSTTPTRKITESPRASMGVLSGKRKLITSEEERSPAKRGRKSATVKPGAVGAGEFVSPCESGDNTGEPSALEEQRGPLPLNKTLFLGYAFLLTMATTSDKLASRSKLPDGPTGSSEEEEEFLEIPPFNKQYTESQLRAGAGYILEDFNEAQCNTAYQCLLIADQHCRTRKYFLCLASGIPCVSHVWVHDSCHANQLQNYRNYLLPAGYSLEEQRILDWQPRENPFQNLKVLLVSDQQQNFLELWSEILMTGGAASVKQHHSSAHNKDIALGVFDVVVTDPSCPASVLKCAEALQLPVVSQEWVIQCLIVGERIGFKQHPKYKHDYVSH
How it was run: as §1, with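 “dark. […]” for “dark.”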

[5] = target: T4, Lethal(3)malignant brain tumor-like protein 4 (Homo sapiens, UniProt Q8NA19); test: Inhibition of L3MBTL4 (unknown origin) after 30 mins by AlphaScreen assay; how it was run: as §1
T4 sequence (Q8NA19 whole entry): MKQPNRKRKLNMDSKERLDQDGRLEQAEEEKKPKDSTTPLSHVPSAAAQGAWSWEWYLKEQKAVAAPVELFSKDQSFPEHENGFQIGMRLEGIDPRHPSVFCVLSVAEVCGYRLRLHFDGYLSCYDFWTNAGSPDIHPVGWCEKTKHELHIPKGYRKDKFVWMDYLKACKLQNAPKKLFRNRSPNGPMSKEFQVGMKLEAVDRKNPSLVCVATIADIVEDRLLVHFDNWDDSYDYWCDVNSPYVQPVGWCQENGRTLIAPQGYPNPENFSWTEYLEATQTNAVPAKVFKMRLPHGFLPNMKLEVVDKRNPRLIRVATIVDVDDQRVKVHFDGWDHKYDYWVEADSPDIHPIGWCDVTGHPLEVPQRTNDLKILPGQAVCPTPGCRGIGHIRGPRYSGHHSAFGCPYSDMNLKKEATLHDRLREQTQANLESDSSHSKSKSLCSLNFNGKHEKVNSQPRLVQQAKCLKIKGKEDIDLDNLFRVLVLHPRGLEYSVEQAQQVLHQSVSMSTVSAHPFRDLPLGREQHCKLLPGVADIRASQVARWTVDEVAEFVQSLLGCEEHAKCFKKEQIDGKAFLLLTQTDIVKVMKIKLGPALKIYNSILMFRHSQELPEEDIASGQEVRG

HEK-293T = test: Cytotoxicity against HEK293T/17 cells assessed as cell viability up to 100 uM after 24 hrs by CellTiter-Glo luminescence assay; format: cell-based; settings: human
How it was run: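 Cell viability by CellTiter-Glo luminescence, compound tested up to 100 μM.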

[6] = target: MBT domain-containing protein 1 (Homo sapiens, UniProt Q05BQ5); test: Inhibition of MBTD1 (unknown origin) after 30 mins by AlphaScreen assay; how it was run: as §1
Chain of MBT domain-containing protein 1 (Q05BQ5 whole entry, the tested form may be a part): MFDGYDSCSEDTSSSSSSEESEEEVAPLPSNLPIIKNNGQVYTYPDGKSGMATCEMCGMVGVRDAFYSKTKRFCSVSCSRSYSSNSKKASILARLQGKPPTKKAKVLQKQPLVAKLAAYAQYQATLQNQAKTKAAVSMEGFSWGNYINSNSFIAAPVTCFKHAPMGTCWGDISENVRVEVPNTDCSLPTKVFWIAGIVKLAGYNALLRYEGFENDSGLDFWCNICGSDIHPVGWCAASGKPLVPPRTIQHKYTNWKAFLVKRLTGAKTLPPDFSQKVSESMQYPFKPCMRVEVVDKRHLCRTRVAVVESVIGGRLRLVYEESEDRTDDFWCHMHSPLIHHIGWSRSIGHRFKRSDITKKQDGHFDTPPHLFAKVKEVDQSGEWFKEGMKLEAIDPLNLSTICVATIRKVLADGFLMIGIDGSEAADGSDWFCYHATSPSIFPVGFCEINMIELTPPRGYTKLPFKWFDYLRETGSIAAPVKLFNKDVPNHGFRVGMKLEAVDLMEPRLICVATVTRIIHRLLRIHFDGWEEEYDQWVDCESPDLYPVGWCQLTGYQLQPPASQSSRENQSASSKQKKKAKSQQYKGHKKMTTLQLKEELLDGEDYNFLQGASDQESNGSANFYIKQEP

[7] = target: T5, Chromobox protein homolog 7 (Homo sapiens, UniProt O95931); test: Inhibition of CBX7 (unknown origin) after 30 mins by AlphaScreen assay; how it was run: as §1
T5 sequence (O95931 whole entry): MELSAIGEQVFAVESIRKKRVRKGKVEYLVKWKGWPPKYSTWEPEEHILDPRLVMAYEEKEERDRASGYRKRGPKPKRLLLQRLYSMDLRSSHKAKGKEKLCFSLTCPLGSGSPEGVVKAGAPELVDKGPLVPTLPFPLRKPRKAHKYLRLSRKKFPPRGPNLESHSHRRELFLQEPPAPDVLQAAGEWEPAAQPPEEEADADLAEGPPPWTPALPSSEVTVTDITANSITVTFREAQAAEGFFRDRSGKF

## CCN1Cc2ccc(NC(=O)c3cccc(Br)c3)cc2C1
[1]
  IC50: 1.2 µM

## O=C(c1ccc(C(=O)N2CCC(N3CCCC3)CC2)cc1)N1CCC(N2CCCC2)CC1
[2]
  IC50: > 10 µM
PHD finger protein 23
  IC50: > 10 µM
[3]
  IC50: > 10 µM
[4]
  IC50: > 10 µM
TP53-binding protein 1
  IC50: > 10 µM
[5]
  IC50: > 10 µM
HEK-293T
  Activity: Non-toxic
[6]
  IC50: > 10 µM
[7]
  IC50: > 10 µM

## O=C(c1cccc(Br)c1)N1CC2CCC(C1)C2N1CCCC1 (centres undefined)
[1]
  IC50: 3.2 µM

## O=C(c1ccc(C(=O)N2CCN(C3CCCC3)CC2)cc1)N1CCC(N2CCCC2)CC1
[4]
  IC50: > 10 µM
TP53-binding protein 1
  IC50: > 10 µM

## O=C(c1cccc(Br)c1)N1CCC(N2CCCC2)CC1
[1]
  IC50: 4.1 µM
